Activity calls are given as the source filed them. The calls are words filed in the database; no cut-off is given here.
How the values were obtained:
[1] = tested on: Radical scavenging activity; assay: Antioxidant activity assessed as DPPH free radical scavenging activity at 10 uM after 30 mins […] by spectrophotometric analysis; assay type: functional
[2] = tested on: PBMC; assay: Cytotoxicity against human PBMCs assessed as cell viability after 24 hrs by MTT assay; assay type: cell-based
How it was run: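 Human PBMC (2 × 10⁵/well), 24 h exposure. MTT then 4 h at 37 °C in darkness. Formazan solubilized with 10% SDS in 20 mM HCl; absorbance 550 nm. Viability relative to untreated cells; IC50 derived.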

[3] = target: T1, Polyunsaturated fatty acid 5-lipoxygenase (Homo sapiens, UniProt P09917); assay: Inhibition of human recombinant 5-LO expressed in Escherichia coli Bl21 (DE3) using arachidonic acid as substrate preincubated for 10 mins measured after 10 mins by RP-HPLC analysis
T1 sequence (P09917 whole entry): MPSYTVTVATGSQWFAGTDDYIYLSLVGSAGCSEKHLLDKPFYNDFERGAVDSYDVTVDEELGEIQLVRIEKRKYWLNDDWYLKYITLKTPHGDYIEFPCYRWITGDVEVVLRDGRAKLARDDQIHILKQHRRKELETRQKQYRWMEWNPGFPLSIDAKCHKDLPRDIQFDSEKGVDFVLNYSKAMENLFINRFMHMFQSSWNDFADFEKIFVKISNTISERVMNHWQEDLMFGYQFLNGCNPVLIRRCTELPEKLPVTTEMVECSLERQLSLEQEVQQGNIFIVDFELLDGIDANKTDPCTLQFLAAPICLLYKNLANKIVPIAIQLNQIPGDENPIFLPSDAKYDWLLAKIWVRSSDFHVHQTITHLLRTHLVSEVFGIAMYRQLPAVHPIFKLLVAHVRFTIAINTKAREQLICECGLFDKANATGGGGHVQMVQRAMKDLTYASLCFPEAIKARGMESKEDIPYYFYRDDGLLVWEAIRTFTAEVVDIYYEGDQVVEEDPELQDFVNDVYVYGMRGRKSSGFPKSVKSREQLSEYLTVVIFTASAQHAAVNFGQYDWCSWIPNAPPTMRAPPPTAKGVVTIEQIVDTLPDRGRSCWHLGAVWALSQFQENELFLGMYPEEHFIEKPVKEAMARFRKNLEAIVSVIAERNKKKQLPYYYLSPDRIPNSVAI
How it was run: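 5-LO expressed from pT3-5LO in E. coli BL21(DE3), semi-purified on ATP-agarose, diluted in PBS with 1 mM EDTA and 1 mM ATP. Preincubated with compound 10 min at 4 °C, then 30 s at 37 °C. Started with 2 mM CaCl2 plus 20 μM arachidonic acid; 10 min at 37 °C; ice-cold methanol stop. Three to four experiments.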

[4] = target: Prostaglandin G/H synthase 1 (Homo sapiens, UniProt P23219); assay: Inhibition of COX1-mediated PGE2 production in human platelets assessed as residual activity by measuring formation of 12-HHT from arachidonic acid preincubated at 10 uM for 5 mins measured after 5 mins by RP-HPLC analysis relative to control
How it was run: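 Washed human platelets, 10⁸/mL in PBS pH 7.4 with 1 mM CaCl2: 5 min compound preincubation at room temperature, then 1 min at 37 °C. Arachidonic acid 5 μM added; 5 min at 37 °C. 12-HHT extracted and measured by RP-HPLC.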

[5] = target: T1, Polyunsaturated fatty acid 5-lipoxygenase; assay: Inhibition of 5-LO in human neutrophils using arachidonic acid as substrate preincubated for 15 mins measured after 10 mins by HPLC analysis
How it was run: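 Fresh human neutrophils, 1 × 10⁷/mL in PBS pH 7.4 with 1 mM CaCl2 and 1 mg/mL glucose, preincubated 15 min at 37 °C. LTB4, its all-trans isomers and 5-H(P)ETE by HPLC.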

[6] = target: T2, Prostaglandin G/H synthase 1 (Ovis aries) (UniProt P05979); assay: Inhibition of purified ovine COX-1 assessed as residual activity by measuring formation of 12-HHT from arachidonic acid preincubated at 10 uM for 5 mins before substrate addition measured after 5 mins by HPLC analysis relative to control
T2 sequence (whole entry): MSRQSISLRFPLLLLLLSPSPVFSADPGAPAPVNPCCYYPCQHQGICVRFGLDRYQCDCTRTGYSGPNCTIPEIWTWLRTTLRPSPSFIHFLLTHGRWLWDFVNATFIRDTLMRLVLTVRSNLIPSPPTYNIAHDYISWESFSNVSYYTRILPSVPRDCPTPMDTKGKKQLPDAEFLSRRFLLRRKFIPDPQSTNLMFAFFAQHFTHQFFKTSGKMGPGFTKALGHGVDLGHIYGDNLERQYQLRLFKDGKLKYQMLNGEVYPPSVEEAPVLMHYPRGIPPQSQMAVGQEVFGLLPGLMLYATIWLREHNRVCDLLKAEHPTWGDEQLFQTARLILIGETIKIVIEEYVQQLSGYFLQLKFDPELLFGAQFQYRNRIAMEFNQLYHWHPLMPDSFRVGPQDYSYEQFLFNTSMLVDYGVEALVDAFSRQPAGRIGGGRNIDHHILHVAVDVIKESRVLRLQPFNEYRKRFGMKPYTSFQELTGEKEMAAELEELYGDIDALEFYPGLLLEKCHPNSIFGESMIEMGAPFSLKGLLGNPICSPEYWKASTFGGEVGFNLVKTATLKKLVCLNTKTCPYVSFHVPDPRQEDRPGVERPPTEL
How it was run: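 Purified ovine COX-1 (50 units) in 100 mM Tris pH 8 with 5 mM glutathione, 5 μM hemoglobin and 100 μM EDTA. Preincubated 5 min at 4 °C then 1 min at 37 °C. 5 μM arachidonic acid added; 12-HHT extracted after 5 min and measured by HPLC. Residual activity at 10 μM, three independent experiments.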

[7] = target: T3, Polyunsaturated fatty acid lipoxygenase ALOX12 (Homo sapiens) (UniProt P18054); assay: Inhibition of 12-LO in human neutrophils assessed as residual activity relative to control; details: for residual activity: values are per cent of control
T3 sequence (whole entry): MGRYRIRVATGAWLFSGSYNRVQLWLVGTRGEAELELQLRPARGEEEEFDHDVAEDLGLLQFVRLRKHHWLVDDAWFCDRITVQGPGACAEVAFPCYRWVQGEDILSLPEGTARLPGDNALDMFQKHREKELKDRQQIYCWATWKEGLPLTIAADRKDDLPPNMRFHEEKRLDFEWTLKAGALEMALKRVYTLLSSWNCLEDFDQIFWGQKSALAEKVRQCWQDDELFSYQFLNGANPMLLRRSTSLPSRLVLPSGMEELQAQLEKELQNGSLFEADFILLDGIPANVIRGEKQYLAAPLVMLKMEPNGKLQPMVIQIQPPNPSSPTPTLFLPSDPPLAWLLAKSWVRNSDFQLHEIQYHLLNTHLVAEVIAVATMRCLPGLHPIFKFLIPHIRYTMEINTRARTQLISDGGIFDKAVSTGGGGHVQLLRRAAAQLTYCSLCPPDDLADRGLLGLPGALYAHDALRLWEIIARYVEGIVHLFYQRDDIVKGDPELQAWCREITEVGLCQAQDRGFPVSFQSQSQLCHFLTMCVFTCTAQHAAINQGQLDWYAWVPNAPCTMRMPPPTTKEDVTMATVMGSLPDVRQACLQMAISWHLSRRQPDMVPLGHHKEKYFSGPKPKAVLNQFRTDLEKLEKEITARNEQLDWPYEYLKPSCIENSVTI

Chain of Prostaglandin G/H synthase 1 (P23219 whole entry): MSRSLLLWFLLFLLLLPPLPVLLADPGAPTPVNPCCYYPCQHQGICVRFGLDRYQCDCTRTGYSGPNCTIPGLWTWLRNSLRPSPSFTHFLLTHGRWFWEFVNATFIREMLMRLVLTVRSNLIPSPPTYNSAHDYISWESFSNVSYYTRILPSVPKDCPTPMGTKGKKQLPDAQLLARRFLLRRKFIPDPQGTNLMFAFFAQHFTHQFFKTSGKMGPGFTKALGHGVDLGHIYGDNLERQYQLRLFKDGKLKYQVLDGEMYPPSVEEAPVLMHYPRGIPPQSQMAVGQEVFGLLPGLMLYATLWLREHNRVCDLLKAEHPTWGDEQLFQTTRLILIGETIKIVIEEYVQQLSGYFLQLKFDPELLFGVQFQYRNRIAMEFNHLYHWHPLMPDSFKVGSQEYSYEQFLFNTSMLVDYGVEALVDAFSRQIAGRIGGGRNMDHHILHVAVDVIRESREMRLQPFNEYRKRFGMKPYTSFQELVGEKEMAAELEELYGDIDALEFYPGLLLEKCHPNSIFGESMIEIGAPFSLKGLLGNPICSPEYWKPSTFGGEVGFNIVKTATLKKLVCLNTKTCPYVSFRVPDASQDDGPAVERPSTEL

SMILES	Activity [1] [%]	IC50 [2] [µM]	IC50 [3] [µM]	inhibition [4]	IC50 [5] [µM]	inhibition [6]	residual activity [7] [%]	inhibition [7]
COc1cc(/C=C/C(=O)CC(=O)c2ccc(O)c(OC)c2)ccc1O	80.2	> 50	2.3	inactive	9.9	inactive	60.6	
COc1cc(/C=C/C(=O)/C=C/c2cc(CC=C(C)C)c(O)c(OC)c2)cc(CC=C(C)C)c1O	75.8	> 50	0.5	inactive	1.7		64.7	
COc1cc(/C=C/c2cc(/C=C/c3cc(CC=C(C)C)c(O)c(OC)c3)[nH]n2)cc(CC=C(C)C)c1O	57.3	> 50	0.1	inactive	0.8	inactive	68.7	
COc1cc(/C=C/c2cc(-c3ccc(O)c(OC)c3)[nH]n2)ccc1O	70.3	> 50	0.09	inactive	1.9	inactive		
COc1cc(/C=C/C(=O)CC(=O)/C=C/c2cc(CC=C(C)C)c(O)c(OC)c2)cc(CC=C(C)C)c1O	57.9	> 50	0.7	inactive				inactive
COc1cc(/C=C/c2cc(/C=C/c3ccc(O)c(OC)c3)[nH]n2)ccc1O [CURCUMIN PYRAZOLE]	59.6	> 50	0.07		0.7	inactive		
COc1cc(/C=C/C(=O)CC(=O)/C=C/c2ccc(O)c(OC)c2)ccc1O [CURCUMIN]	63.9	34.8				inactive	65	
COc1cc(CCC(=O)CC(=O)CCc2ccc(O)c(OC)c2)ccc1O [TETRAHYDROCURCUMIN]	62.2	> 50	3.2	inactive		inactive	87.4	
COc1cc(/C=C/C(=O)/C=C/c2ccc(O)c(OC)c2)ccc1O	80.7	34.7	0.8	inactive	5.2	inactive	70.1	

— ChEMBL document CHEMBL3286393 (J Med Chem, 2014)
